From PMC11170203 (Saudi Pharmaceutical Journal : SPJ, 2024)

Legend:
[1] = Ferric reducing antioxidant power; conditions: mean ± S.D. of three measurements
In short: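 FRAP reagent is acetate buffer (300 mM, pH 3.6), TPTZ (10 mM in 40 mM HCl) and FeCl3·6H2O (20 mM) at 10:1:1, prewarmed 10 min at 37 °C. The test extract reacts with the reagent for 30 min at 37 °C, and Fe(II)-TPTZ is read at 593 nm. Values come from a ferrous sulfate calibration curve, as FeSO4 equivalents per g extract. Ascorbic acid is the reference; three independent experiments, mean ± SD.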

[2] = DPPH radical scavenging assay
In short: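 The test extract (6.25–400 ug/mL) is mixed 1:1 with 0.06 mM DPPH in absolute ethanol and incubated 30 min in the dark. Absorbance is read at 517 nm and corrected with a DPPH-free sample background. BHT is the standard. % inhibition = (Acontrol − Asample)/Acontrol × 100. IC50 comes from dose-response curves; three independent experiments, mean ± SD.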

[3] = target: collagenase from Clostridium histolyticum; experiment: Collagenase enzyme inhibitory assay; assay type: biochemical; conditions: concentration range 15.63–1000 µg/mL
In short: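 Clostridium histolyticum collagenase (0.1 mg/mL) is preincubated with the test extract in tricine buffer (50 mM tricine, 10 mM CaCl2, 400 mM NaCl, pH 7.5) for 20 min at 37 °C. FALGPA substrate (1 mM solution) is added, and absorbance is read at 335 nm after 15 min. EGCG is the positive control. IC50 is taken from dose-response curves of % inhibition, with three independent experiments.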

[4] = target: porcine pancreatic elastase (Sus scrofa, UniProt P00772); experiment: Elastase enzyme inhibitory assay; assay type: biochemical; conditions: concentration range 15.63–1000 µg/mL
Chain of porcine pancreatic elastase (P00772 27-266): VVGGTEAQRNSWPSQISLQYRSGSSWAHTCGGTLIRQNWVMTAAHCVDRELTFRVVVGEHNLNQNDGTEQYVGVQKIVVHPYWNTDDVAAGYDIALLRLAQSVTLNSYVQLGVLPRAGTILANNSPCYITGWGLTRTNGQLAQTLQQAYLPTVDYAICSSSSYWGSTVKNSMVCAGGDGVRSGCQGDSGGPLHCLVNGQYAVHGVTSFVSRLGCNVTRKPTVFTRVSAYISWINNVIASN
In short: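 Porcine pancreatic elastase and the test extract in Tris-HCl (100 mM, pH 8.0) are incubated 5 min at 37 °C. The reaction is started with succinyl-Ala-Ala-Ala-p-nitroanilide (4.4 mM solution in Tris-HCl), and absorbance is read at 410 nm. EGCG is the positive control and distilled water the negative control. IC50 is taken from dose-response curves of % inhibition, with three independent experiments.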

[5] = target: T1, hyaluronidase (Bos taurus, UniProt Q2YDK3); experiment: Hyaluronidase enzyme inhibitory assay; assay type: biochemical; conditions: concentration range 25–250 µg/mL
T1 sequence (Q2YDK3 36-553): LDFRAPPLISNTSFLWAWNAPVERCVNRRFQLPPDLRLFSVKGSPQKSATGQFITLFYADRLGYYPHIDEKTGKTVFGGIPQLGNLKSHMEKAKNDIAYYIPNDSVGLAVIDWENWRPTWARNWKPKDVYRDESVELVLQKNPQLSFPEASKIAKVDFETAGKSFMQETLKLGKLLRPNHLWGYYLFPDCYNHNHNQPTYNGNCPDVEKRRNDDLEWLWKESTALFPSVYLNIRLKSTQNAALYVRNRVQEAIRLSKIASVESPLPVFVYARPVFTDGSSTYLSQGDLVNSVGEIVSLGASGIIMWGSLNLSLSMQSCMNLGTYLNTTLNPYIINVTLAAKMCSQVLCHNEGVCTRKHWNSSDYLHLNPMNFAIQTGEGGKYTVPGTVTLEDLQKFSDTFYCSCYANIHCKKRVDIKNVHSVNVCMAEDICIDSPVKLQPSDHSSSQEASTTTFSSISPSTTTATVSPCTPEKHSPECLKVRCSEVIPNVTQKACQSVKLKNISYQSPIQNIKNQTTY
In short: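 The test extract in 10% DMSO is incubated with hyaluronidase 10 min at 37 °C, then with CaCl2 (12.5 mM solution) for 10 min. Sodium hyaluronate is added for 40 min at 37 °C. NaOH (0.9 M) and sodium borate (0.2 M) are added and heated 3 min at 100 °C. PDMAB (67 mM) is added for 10 min at 37 °C, and absorbance is read at 585 nm. Tannic acid is the reference; IC50 comes from dose-response curves, three independent experiments.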

## O=C1O[C@H]([C@@H](O)CO)C(O)=C1O [Ascorbic acid]
[1]
  FRAP: 4794.7 ± 5.507 µM FeSO4/g extract

## Cc1cc(C(C)(C)C)c(O)c(C(C)(C)C)c1 [BHT, butylated hydroxytoluene]
[2]; mean ± S.D. of three measurements
  DPPH (IC50): 20.721 ± 0.138 µg/mL
[2]; unit as printed in the results text
  DPPH radical scavenging IC50: 20.72 ± 0.138 µg/mL

## O=C(O[C@@H]1Cc2c(O)cc(O)cc2O[C@@H]1c1cc(O)c(O)c(O)c1)c1cc(O)c(O)c(O)c1 [EGCG, epigallocatechin gallate]
[3]
  Collagenase inhibition IC50: 33.662 ± 0.302 µg/mL
[4]
  Elastase inhibition IC50: 33.334 ± 0.299 µg/mL

## tannic acid
[5]
  Hyaluronidase inhibition IC50: 30.652 ± 0.626 µg/mL
